Here are results for 3 molecules from ChEMBL document CHEMBL1777686, “Discovery of DA-1229: a potent, long acting dipeptidyl peptidase-4 inhibitor for the treatment of type 2 diabetes” (Bioorg Med Chem Lett, 2011).

Some results are limits rather than exact numbers.

One data set concerns the target Cytochrome P450 3A4 (Homo sapiens, UniProt P08684). In words: Inhibition of CYP3A4. The class given is ADME.
A further data set addresses T1, Cytochrome P450 1A2 (Homo sapiens, UniProt P05177).
T1 sequence (P05177 whole entry): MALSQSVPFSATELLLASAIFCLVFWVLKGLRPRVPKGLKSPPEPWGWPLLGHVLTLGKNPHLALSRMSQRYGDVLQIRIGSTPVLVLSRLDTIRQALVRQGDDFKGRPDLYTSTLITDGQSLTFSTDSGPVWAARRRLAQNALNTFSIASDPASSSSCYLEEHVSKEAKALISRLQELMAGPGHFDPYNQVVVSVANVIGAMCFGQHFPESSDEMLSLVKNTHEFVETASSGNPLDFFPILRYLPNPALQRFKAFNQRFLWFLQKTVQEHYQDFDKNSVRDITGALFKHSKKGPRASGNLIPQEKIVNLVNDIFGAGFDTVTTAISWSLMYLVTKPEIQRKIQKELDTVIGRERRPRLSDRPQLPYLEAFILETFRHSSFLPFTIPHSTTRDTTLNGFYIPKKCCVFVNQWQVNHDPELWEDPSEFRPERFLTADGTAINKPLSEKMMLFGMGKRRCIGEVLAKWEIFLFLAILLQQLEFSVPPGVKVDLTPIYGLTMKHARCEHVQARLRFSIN
In words: Inhibition of CYP1A2. The class given is ADME.

The target of another data set is Cytochrome P450 2D6 (Homo sapiens, UniProt P10635). In words: Inhibition of CYP2D6. Type of data set: ADME.
The target in the next data set is Cytochrome P450 2C9 (Homo sapiens, UniProt P11712). In words: Inhibition of CYP2C9. The class given is ADME.
Another data set has as its target Cytochrome P450 2C19 (Homo sapiens, UniProt P33261). In words: Inhibition of CYP2C19. The class given is ADME.
Data set [1] concerns Rattus norvegicus. In words: Inhibition of DPP-4 in Sprague-Dawley rat plasma at 3 mg/kg, po administered as single dose measured at 24 hrs post dose. Type of data set: functional. The gist of the method: (§1)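 SD rats received a single oral dose of 1, 3 or 10 mg/kg. Plasma was sampled from 30 min up to 24 h after dosing, and plasma DPP-4 activity was measured as percent inhibition.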

For data set [2], the system named is Rattus norvegicus. In words: Inhibition of DPP-4 in Sprague-Dawley rat plasma at 1 mg/kg, po administered as single dose measured at 24 hrs post dose. Type of data set: functional. The gist of the method:
as §1

For data set [3], the species on record is Rattus norvegicus. The following applies: Sprague-Dawley, Plasma, 1 mg/kg.
The target of data set [4] is Voltage-gated inwardly rectifying potassium channel KCNH2 (Homo sapiens, UniProt Q12809). In words: Inhibition of human ERG by patch clamp method. For orientation: Patch clamp records ionic current or voltage across a cell membrane.
Data set [5] relates to Mus musculus. In words: Antidiabetic activity in po dosed C57BL/6J mouse assessed as reduction in glucose AUC administered 30 mins before glucose challenge measured up to 120 mins by oral glucose tolerance test. The class given is functional, organism-based. Put shortly:
(§2)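 Oral dosing in C57BL/6J mice at 0.1, 0.3 or 1.0 mg/kg in 0.5% methylcellulose vehicle, followed by a 2 g/kg glucose challenge 30 min post-dose. […] Percent inhibition was calculated from AUC normalized to non-glucose controls. Means ± SEM.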

The subject of data set [6] is Rattus norvegicus. In words: Inhibition of DPP-4 in Sprague-Dawley rat plasma at 10 mg/kg, po administered as single dose measured at 24 hrs post dose. The class given is functional. The gist of the method: as §1
Data set [7] is described as follows: Half life in rat. Type of data set: ADME, organism-based. The settings on record: in vivo.
The nature of data set [8]: Clearance in rat. The class given is ADME, organism-based. The following applies: in vivo.
For data set [9], the system named is Mus musculus. In words: Antidiabetic activity in C57BL/6J mouse assessed as inhibition of blood glucose elevation at 1 mg/kg, po administered 30 mins before glucose challenge by oral glucose tolerance test. The class given is functional. The gist of the method:
as §2

Data set [10] can be described thus: Volume of distribution at steady state in rat. Type of data set: ADME, organism-based. The settings on record: in vivo, read-out: Vdss.
Data set [11] can be described thus: Oral bioavailability in rat. The settings on record: in vivo. Type of data set: ADME, organism-based.
The nature of data set [12]: Half life in human liver microsomes. Type of data set: ADME, Microsome. In general terms: Liver microsomes are vesicles of endoplasmic reticulum, rich in cytochrome P450 enzymes.

Cytochrome P450 3A4, sequence (P08684 whole entry): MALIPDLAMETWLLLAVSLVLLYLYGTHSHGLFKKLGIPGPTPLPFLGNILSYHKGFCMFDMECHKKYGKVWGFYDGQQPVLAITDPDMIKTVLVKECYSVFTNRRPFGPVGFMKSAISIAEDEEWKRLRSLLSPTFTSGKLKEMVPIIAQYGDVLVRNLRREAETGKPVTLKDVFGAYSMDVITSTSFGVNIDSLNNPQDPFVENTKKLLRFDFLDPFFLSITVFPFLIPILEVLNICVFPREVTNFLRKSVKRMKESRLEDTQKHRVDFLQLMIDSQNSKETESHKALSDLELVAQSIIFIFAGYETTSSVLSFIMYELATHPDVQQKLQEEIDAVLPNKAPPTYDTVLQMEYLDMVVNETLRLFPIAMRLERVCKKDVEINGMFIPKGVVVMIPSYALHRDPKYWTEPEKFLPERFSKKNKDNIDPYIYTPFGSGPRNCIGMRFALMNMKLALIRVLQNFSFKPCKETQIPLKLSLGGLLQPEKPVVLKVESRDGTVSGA
Cytochrome P450 2D6, sequence (P10635 whole entry): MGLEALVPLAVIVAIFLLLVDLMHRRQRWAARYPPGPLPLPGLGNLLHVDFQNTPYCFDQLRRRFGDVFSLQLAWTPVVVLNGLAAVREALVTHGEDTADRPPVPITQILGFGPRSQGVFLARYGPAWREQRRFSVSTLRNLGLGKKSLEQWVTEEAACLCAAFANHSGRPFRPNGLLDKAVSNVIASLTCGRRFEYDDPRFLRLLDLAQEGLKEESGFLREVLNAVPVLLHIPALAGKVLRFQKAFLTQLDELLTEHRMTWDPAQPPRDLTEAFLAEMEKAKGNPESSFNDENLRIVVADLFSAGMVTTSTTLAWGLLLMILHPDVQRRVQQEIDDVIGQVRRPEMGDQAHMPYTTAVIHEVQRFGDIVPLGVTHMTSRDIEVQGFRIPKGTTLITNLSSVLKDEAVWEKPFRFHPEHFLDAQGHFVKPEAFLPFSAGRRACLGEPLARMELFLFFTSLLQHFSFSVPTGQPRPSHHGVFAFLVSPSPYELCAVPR
Cytochrome P450 2C9, sequence (P11712 whole entry): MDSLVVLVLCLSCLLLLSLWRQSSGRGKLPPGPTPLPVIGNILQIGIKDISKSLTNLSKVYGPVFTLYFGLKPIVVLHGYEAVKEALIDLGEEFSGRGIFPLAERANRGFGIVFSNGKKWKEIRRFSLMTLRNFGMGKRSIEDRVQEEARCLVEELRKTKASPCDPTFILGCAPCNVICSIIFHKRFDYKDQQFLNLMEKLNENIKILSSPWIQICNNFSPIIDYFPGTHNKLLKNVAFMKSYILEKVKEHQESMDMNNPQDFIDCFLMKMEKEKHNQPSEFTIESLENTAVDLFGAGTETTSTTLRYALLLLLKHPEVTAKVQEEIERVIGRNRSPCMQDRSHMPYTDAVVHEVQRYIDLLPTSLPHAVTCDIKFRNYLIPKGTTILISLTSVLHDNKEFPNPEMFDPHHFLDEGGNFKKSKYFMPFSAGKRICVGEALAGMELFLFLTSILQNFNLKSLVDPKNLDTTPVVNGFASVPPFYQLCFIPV
Cytochrome P450 2C19, sequence (P33261 whole entry): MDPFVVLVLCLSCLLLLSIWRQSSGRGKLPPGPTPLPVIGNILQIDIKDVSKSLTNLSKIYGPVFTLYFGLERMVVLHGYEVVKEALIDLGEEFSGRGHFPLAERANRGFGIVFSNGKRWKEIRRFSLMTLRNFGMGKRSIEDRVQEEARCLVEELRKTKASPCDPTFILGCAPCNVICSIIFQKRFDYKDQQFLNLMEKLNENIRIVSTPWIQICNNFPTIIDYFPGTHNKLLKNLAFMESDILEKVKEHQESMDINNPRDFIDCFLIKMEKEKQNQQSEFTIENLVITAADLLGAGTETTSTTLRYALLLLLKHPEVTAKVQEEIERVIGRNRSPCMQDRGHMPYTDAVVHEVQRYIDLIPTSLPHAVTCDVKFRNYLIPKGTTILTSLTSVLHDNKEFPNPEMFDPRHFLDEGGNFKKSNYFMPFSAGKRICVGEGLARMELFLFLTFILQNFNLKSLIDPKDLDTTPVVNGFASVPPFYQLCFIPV
Voltage-gated inwardly rectifying potassium channel KCNH2, sequence (Q12809 whole entry): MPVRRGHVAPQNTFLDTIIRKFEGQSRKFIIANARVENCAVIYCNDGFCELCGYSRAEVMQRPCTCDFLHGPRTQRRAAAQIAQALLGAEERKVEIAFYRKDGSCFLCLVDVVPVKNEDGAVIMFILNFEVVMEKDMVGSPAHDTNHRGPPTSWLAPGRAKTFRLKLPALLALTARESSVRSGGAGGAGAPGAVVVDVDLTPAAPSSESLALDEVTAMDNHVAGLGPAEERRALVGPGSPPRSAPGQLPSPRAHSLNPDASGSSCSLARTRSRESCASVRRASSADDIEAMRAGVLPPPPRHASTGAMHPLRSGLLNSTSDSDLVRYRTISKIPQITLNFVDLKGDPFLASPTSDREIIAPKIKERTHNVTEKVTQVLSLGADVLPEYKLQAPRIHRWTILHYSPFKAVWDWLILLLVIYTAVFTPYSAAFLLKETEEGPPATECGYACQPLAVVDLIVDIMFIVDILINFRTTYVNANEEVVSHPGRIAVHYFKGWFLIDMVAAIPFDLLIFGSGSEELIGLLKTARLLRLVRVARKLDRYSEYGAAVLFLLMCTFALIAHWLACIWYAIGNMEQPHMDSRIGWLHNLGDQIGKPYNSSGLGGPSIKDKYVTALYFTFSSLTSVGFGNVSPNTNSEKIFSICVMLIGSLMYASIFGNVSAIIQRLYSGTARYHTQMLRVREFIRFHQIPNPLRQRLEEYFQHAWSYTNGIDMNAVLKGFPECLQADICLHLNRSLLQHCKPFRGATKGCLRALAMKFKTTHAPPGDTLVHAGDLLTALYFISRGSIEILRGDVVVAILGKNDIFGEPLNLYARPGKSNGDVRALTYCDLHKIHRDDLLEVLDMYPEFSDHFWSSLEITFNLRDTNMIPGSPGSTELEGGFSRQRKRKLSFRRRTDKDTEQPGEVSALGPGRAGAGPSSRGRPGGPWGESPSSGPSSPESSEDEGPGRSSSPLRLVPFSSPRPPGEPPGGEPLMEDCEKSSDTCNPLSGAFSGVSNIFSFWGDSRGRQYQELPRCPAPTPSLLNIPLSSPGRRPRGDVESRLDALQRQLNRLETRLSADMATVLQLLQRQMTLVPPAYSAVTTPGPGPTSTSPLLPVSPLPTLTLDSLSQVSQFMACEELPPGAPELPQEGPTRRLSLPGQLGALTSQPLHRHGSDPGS

For `COc1ccc(CN2CCN(C(=O)C[C@H](N)Cc3cc(F)c(F)cc3F)CC2=O)cc1`, the IC50 (as a rule, the point on the concentration scale where inhibition reaches its midpoint) against Cytochrome P450 3A4 came to 1.07 µM. In other words, the single-digit micromolar range.
As for `N[C@@H](CC(=O)N1CCNC(=O)[C@H]1CO)Cc1cc(F)c(F)cc1F`, the “inhibition (INH)” value against Cytochrome P450 3A4, against Cytochrome P450 1A2, at Cytochrome P450 2D6, at Cytochrome P450 2C9 and against Cytochrome P450 2C19 was “Not Active” each time.
Turning to `CC(C)(C)OC[C@@H]1C(=O)NCCN1C(=O)C[C@H](N)Cc1cc(F)c(F)cc1F` [EVOGLIPTIN], the inhibition in vivo (as a rule, the relative decrease from the control value, in per cent) at 3 mg/kg with Rattus norvegicus [1] came out at 82.9%. For the same molecule, the inhibition in vivo at 1 mg/kg with Rattus norvegicus [2] amounted to 72.5%; with Mus musculus [9] it was 63%. Further, the inhibition entry in the data set filed under Rattus norvegicus [3] is “Dose-dependent effect”. The INH at Cytochrome P450 3A4, at Cytochrome P450 1A2, at Cytochrome P450 2D6, on Cytochrome P450 2C9 and on Cytochrome P450 2C19 was greater than 50 µM in each case. This molecule came in with an IC50 in data set [4] of 79.6 µM. The Activity entry with Mus musculus [5] is “Dose-dependent effect”. Further, the inhibition in vivo at 10 mg/kg in the data set with Rattus norvegicus [6] was 87.2%. For the same molecule, the half-life (in general, how long it takes for the measured level to halve) in [7] is 6.1 h; in data set [12], greater than 1.5 h. Moreover, in data set [8], the clearance – broadly, the rate of elimination divided by the concentration – was found to be 60.5 mL/min/kg. Besides, in [10], the Vd was found to be 12 L/kg. In addition, in [11], the bioavailability (usually dose-corrected exposure relative to a reference, in per cent) worked out at 74.8%.
